Most compounds without a hit are left out; they make up all but 0.72% or so of the library.
hIAP inh – human IAP inhibition | purified IAP, CDP-Star luminescence, 30 min | 330,000 tested, 0.12% active | AID 2544 | inhibition, % at 10 µM | P09923;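 active means inhibition reaching a set limit with compound at 10 µM in the primary screen, cut at about 35% in these data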;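 further: plate controls were DMSO wells with enzyme for no effect and no-enzyme buffer wells for full effect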
Target sequence (P09923 whole entry, looked up): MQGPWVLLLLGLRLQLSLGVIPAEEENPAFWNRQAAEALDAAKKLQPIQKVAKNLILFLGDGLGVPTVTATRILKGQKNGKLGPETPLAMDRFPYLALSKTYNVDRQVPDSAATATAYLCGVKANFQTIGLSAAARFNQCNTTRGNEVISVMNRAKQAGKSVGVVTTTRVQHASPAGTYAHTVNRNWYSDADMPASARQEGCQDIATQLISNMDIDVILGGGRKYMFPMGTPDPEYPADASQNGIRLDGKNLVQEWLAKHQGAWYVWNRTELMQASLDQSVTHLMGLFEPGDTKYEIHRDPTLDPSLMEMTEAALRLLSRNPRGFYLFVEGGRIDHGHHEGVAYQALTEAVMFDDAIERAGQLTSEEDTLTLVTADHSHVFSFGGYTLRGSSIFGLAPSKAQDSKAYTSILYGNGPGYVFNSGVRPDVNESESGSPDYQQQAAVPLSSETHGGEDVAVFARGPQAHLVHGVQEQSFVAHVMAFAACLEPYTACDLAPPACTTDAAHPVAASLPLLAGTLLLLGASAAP
mIAP inh – blocks mouse intestinal alkaline phosphatase | AID 2806 | inhibition, % at 10 µM | purified mouse IAP, CDP-Star luminescence, 30 min | 330,000 tested, 0.2% active;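 active means inhibition of at least 40% at 10 µM in the primary screen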;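 further: plate controls were DMSO with enzyme for no effect and no enzyme wells for full effect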
mIAP act – increases mouse intestinal alkaline phosphatase activity | AID 2805 | 330,000 tested, 0.24% active | muIAP, CDP-Star luminescence, 30 min; active compounds read high; 1 = vehicle-only enzyme signal, 0 = enzyme-free wells | activation factor at 10 µM;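 active means activation factor of at least 2 at 20 µM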
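Assay system: mouse IAP enzyme; reagent: chemiluminescent substrate CDP-Star; dosing: test compounds delivered from DMSO solution; schedule: 30 min at room temperature; measured by: luminescence from enzymatic CDP-Star hydrolysis; controls: DMSO-only wells and no-enzyme negative control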
bIAP inhibitor – intestinal alkaline phosphatase (bovine) inhibition; inhibition, % at 20 µM; AID 1019; 190,000 tested, under 10 active; purified bovine IAP, CDP-star luminescence, 30 min;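 active means over 50% inhibition of intestinal alkaline phosphatase at 20 µM in the single-dose screen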
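System: purified bovine intestinal alkaline phosphatase (IAP) enzyme; Input: IAP diluted 1/65,000,000 in the well; Measured by: CDP-star luminescence signal; Compound dosing: 20 µM single dose; Incubation: 30 min reaction at room temperature.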
hIAP act – human IAP activation | P09923 | purified human IAP, CDP-Star luminescence, 30 min; active compounds read high; 1 = vehicle-only enzyme, 0 = enzyme-free background | activation factor at 10 µM | 330,000 tested, 0.16% active;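 active means activation factor of the enzyme at least 2-fold when tested at 20 µM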
bIAP act – intestinal alkaline phosphatase (bovine) activation; purified bovine IAP, CDP-star luminescence, 30 min; active compounds read high; fold of DMSO-control signal, blank-subtracted; activation factor at 20 µM; 200,000 tested, 0.17% active; AID 1016;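 active means activation factor of 2 or more at 20 µM, a signal rise over negative controls twice the positive control's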
The depositor's hits bear a star.

Results for Cc1nc2sccn2c(=O)c1S(=O)(=O)Nc1ccc(N2CCN(S(C)(=O)=O)CC2)cc1 ?
hIAP inh: -11.2; mIAP inh: -4.2; mIAP act: 1.04; hIAP act: 1.11

Results for Cc1ccccc1CSCC(=O)NCc1ccco1 ?
hIAP inh: 6.1; mIAP inh: -0.6; mIAP act: 1.01; bIAP inhibitor: -124.0; hIAP act: 0.939; bIAP act: 2.2*

Results for O=C(NCC1CCN(c2ccc(S(=O)(=O)N3CCOCC3)cc2)CC1)Nc1ccccc1 ?
hIAP inh: -43.0; mIAP inh: -111.4; mIAP act: 2.11*; hIAP act: 1.43

How did O=C(O)c1ccc(N2C(=O)/C(=C/C=C/c3ccccc3)SC2=S)cc1 do in these assays?
hIAP inh: 2.3; mIAP inh: 8.3; mIAP act: 0.917; bIAP inhibitor: 10.5; hIAP act: 0.977; bIAP act: 0.9

What do the screens show for `CCCCCCCCNc1ncnc2ccccc12`?
hIAP inh: 23.3; mIAP inh: -22.5; mIAP act: 1.23; bIAP inhibitor: inactive; hIAP act: 0.767; bIAP act: 9*

What do the screens show for `C=CCN=C(NC#N)SCC(=O)NCc1ccccc1`?
hIAP inh: -14.4; mIAP inh: 3.8; mIAP act: 0.962; bIAP inhibitor: -124.0; hIAP act: 1.14; bIAP act: 2.2*

How did COc1ccc(C(=O)NCC2CCCCC2)cc1S(=O)(=O)N1CCOCC1 do in these assays?
hIAP inh: -21.0; mIAP inh: -2.2; mIAP act: 1.02; hIAP act: 1.21

Results for O=C1CCCCN1CC(=O)N1CCCC(Nc2ccc(F)cc2)C1 (stereo not drawn) ?
hIAP inh: -42.4; mIAP inh: 44.3*; mIAP act: 0.557; hIAP act: 1.42

What do the screens show for `CCN1CCN(C(c2cccs2)C(C)NC(=S)Nc2cc(C)ccc2C)CC1` (stereo not drawn)?
hIAP inh: 2.0; mIAP inh: -9.5; mIAP act: 1.09; hIAP act: 0.98

Results for CCCn1c(N)c(C(=O)CSc2ncnc3sccc23)c(=O)n(C)c1=O ?
hIAP inh: 0.4; mIAP inh: -11.7; mIAP act: 1.12; hIAP act: 0.996

Results for O=C(Nc1ccc(F)cc1)Nc1cccc(Br)c1 ?
hIAP inh: -1.0; mIAP inh: -198.9; mIAP act: 2.99*; hIAP act: 1.01

What do the screens show for `COCCn1ccc2c(OCC(=O)NCc3ccc(C)cc3)cccc2c1=O`?
hIAP inh: -4.3; mIAP inh: 2.6; mIAP act: 0.974; hIAP act: 1.04

How did CCOC(=O)c1cc(-c2ccccc2)n(CC(=O)Nc2ccc(OCC)cc2)c1C do in these assays?
hIAP inh: 2.2; mIAP inh: -33.8; mIAP act: 1.34; bIAP inhibitor: 16.6; hIAP act: 0.978; bIAP act: 0.8

What do the screens show for `C[C@H](CO)N1C[C@H](C)[C@@H](CN(C)S(=O)(=O)c2ccc(F)cc2)Oc2ccc(NC(=O)Nc3ccccc3)cc2C1=O`?
hIAP inh: 4.4; mIAP inh: -143.8; mIAP act: 2.44*; hIAP act: 0.956

Results for COc1ccccc1NC(=S)NC1CCCCCCCCCCC1 ?
hIAP inh: -61.2; mIAP inh: -134.1; mIAP act: 2.34*; hIAP act: 1.61

Results for CN(C)S(=O)(=O)c1cccc(NC(=S)NC23CC4CC(CC(C4)C2)C3)c1 ?
hIAP inh: -13.9; mIAP inh: -174.3; mIAP act: 2.74*; hIAP act: 1.14

What do the screens show for `CC1CCCCC1NC(=S)Nc1cccc(S(=O)(=O)N(C)C)c1` (stereo not drawn)?
hIAP inh: -12.1; mIAP inh: -191.7; mIAP act: 2.92*; bIAP inhibitor: 23.6; hIAP act: 1.12; bIAP act: 0.8

How did Cc1nc(-c2ccc(C(=O)Nc3cc(S(N)(=O)=O)ccc3C)cc2)cs1 do in these assays?
hIAP inh: -5.6; mIAP inh: -3.8; mIAP act: 1.04; hIAP act: 1.06

Results for CSc1nnc(-c2ccco2)c(-c2ccco2)n1 ?
hIAP inh: 3.8; mIAP inh: 45.5*; mIAP act: 0.545; bIAP inhibitor: 13.7; hIAP act: 0.962; bIAP act: 0.9

How did NC(=S)N/N=C/c1ccccc1O do in these assays?
hIAP inh: -64.8; mIAP inh: 3.3; mIAP act: 0.967; hIAP act: 1.65

Results for CC(NC(=S)NCCc1ccccc1)C(c1cccs1)N1CCN(Cc2ccccc2)CC1 (stereo not drawn) ?
hIAP inh: -11.8; mIAP inh: -430.2; mIAP act: 5.3*; hIAP act: 1.12; bIAP act: 0.3

How did CCc1ccc(C(=O)NNC(=O)c2n[nH]c(=O)c3ccccc23)cc1 do in these assays?
hIAP inh: -67.2; mIAP inh: 11.5; mIAP act: 0.885; hIAP act: 1.67

Results for O=C(COC(=O)c1ccccc1Br)Nc1cccnc1Cl ?
hIAP inh: 4.4; mIAP inh: -0.6; mIAP act: 1.01; hIAP act: 0.956

How did CC1=C(C(=O)OCc2ccccc2)C(c2ccc(N(C)C)cc2)NC(=O)N1 (stereo not drawn) do in these assays?
hIAP inh: 19.8; mIAP inh: 3.3; mIAP act: 0.967; bIAP inhibitor: -183.9; hIAP act: 0.802; bIAP act: 2.8*

How did C[C@H](CO)N1C[C@H](C)[C@@H](CN(C)C(=O)Nc2ccc(C(F)(F)F)cc2)Oc2ccc(NC(=O)Nc3ccccc3)cc2C1=O do in these assays?
hIAP inh: -9.8; mIAP inh: -143.3; mIAP act: 2.43*; hIAP act: 1.1

Results for CC(=O)NN1C(=O)/C(=C\c2ccc(O)cc2)SC1=S ?
hIAP inh: 32.4; mIAP inh: 27.5; mIAP act: 0.725; hIAP act: 0.676; bIAP act: 0.5

Results for COc1cccc(NC(=O)Nc2cc(C)ccc2OC)c1 ?
hIAP inh: 24.6; mIAP inh: -25.8; mIAP act: 1.26; bIAP inhibitor: 1.7; hIAP act: 0.754; bIAP act: 1

How did Nc1ccc(C(=O)OCC(=O)N2c3ccccc3Sc3ccccc32)cc1[N+](=O)[O-] do in these assays?
bIAP inhibitor: -1.5; bIAP act: 1

Results for C[C@H]1CN([C@@H](C)CO)C(=O)c2cccc(NC(=O)Nc3ccc(C(F)(F)F)cc3)c2O[C@@H]1CN(C)S(=O)(=O)c1ccc(Cl)cc1 ?
hIAP inh: -2.0; mIAP inh: -110.8; mIAP act: 2.11*; hIAP act: 1.02

Results for O=C(N=Nc1c(O)[nH]c2ccccc12)c1cccc(S(=O)(=O)Nc2ccccc2Cl)c1 ?
hIAP inh: -13.4; mIAP inh: 11.6; mIAP act: 0.884; bIAP inhibitor: -23.1; hIAP act: 1.13; bIAP act: 1.2

High-throughput results (PubChem)
